# Compound activity from PubChem.
# RAM inhibit: inhibitors of the yeast RAM network | S. cerevisiae dse1pr::URA3 reporter, 5-FOA growth OD615, 2 d; analog-sensitive cbk1-as2 kinase mutant strain | inhibition, % at 50 µM | 1.8% of 190,000 active;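 active = inhibition above a set limit, 3 SD over mean compound inhibition, cut at about 8.4% in these data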;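 note: inhibition rescues growth on 5-FOA so higher OD means more RAM inhibition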
# Yeast life ext: extends the lifespan of yeast; S. cerevisiae growth with nicotinamide, OD615; deaD strain in restrictive glucose medium; inhibition of the nicotinamide effect, % at 10 µM; 0.68% of 130,000 active; AID 775;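 active = inhibition above a set limit, placed 3 SD over the median of all compounds, cut at about 26% in these data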
#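 Buffer or medium: CSMM-D glucose medium, restrictive; test system: modified budding yeast, DeaD strain; compound: single dose 10 µM compound, 0.25% DMSO; schedule: culture preincubation 4 h, compound exposure 48 h, both 30 °C; detection: optical density (absorbance) at 615 nm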
# WT yeast gro inh: growth inhibition of WT yeast, mitochondrial fusion screen | mitochondrial fusion phenotypic screen, WT strain | inhibition, % at 10 µM | 2.1% of 190,000 active | AID 1362; in the data active = inhibition above about 58%; tested in S. cerevisiae
# Yeast growth inh: reduces growth of yeast BB579 in restrictive medium; S. cerevisiae BB579 growth, OD615, 48 h; inhibition, % at 10 µM; AID 804; 0.51% of 140,000 active;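 active = inhibition above a set limit, 3 SD over the mean compound inhibition, cut at about 44% in these data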
#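 System: DeaD yeast strain BB579; buffer or medium: CSMM-D dextrose restrictive medium; technique: OD at 615 nm; schedule: 4 h cell preincubation, 48 h compound exposure, 30 °C humidified; doses: single 10 µM dose; controls: amphotericin B 10 µg/mL, positive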
# Hits are given with their value; i = inactive; nt = not tested or not shown. In the library only some 4.3% were active in any assay of this set; here they are far more common.
SMILES,RAM inhibit,Yeast life ext,WT yeast gro inh,Yeast growth inh
NCCOc1ccc(C23CC4CC(CC(C4)C2)C3)cc1,i,nt,97,nt
CC(=O)Nc1ccc(NC(=O)CSc2nnc(-c3ccccc3)n2Cc2ccc3c(c2)OCO3)cc1,8.6,i,66,i
CC12CCC(c3n[nH]c(=S)nc31)C2(C)C (centres undefined),i,i,i,i
O=[N+]([O-])c1ccc2nc(-c3ccc(Cl)cc3)[nH]c2c1,i,i,62.9,i
Cc1ccc(-n2[nH]c(C)c(/C=N/Nc3ccc([N+](=O)[O-])cc3[N+](=O)[O-])c2=O)cc1C,i,i,70,i
O=C(Nc1nn[nH]n1)c1cc(-c2ccc(Cl)c(Cl)c2Cl)nc2ccccc12,i,nt,i,nt
COc1cc(/C=C(\C#N)c2ccccn2)ccc1OCc1ccccc1Cl,9.7,i,i,i
Cc1ccccc1OCC(=O)Nc1ccccc1-c1ccccc1NC(=O)COc1ccccc1C,9.4,i,i,i
C=CCNC(=S)N1CCN(CCN=CC2=C(O)CC(c3cccs3)CC2=O)CC1 (centres undefined),i,i,i,i
COc1cccc2sc(Nc3nc(-c4ccccn4)cs3)nc12,i,i,63.0,87.9
COc1ccc(C(C)C)cc1S(=O)(=O)n1ccnc1C,i,i,i,i
CC(=O)N1CCc2ccc(S(=O)(=O)N3CC(C)OC(C)C3)cc21 (centres undefined),i,i,i,i
O=C(NC(=S)Nc1cccc(Cl)c1N1CCCCC1)c1ccco1,9.7,i,i,i
Cc1cc(Oc2ccc(C(C)(C)C)cc2)nc(N2CCOCC2)n1,i,i,75,i
Cc1ccccc1C(=O)NNC(=S)NC(=O)c1ccccc1,i,30,i,i
O=C(CSc1nnc(-c2ccccc2)n1Cc1ccco1)Nc1ccc2c(c1)OCCO2,i,i,i,i
COc1ccc(/C=N/N(C(C)=O)c2nc(-c3ccc(C)cc3)cs2)cc1,9.3,i,i,i
Cc1ccc(N(C)C(=O)N2CCN(S(=O)(=O)c3ccc4ccccc4c3)CC2)cc1,i,i,i,i
COc1ccc(NC(=S)NC(NC(=O)c2ccc(Cl)cc2Cl)C(Cl)(Cl)Cl)c([N+](=O)[O-])c1 (centres undefined),i,i,68,i
O=C(O)c1cccc(N/N=C/c2cc(Br)cc(Br)c2O)c1,i,i,i,i
COc1ccc(CN=C2NC(=O)CC(C(=O)Nc3ccc(Cl)cc3)S2)cc1 (centres undefined),9.2,i,i,i
O=C(Nc1cccc(Cl)c1)N(Cc1nc2ccccc2c(=O)[nH]1)C1CCCC1,i,i,i,i
COc1ccccc1C(=O)Nc1ccc2c(c1)nc1n2CCN(Cc2ccccc2)C1,i,nt,i,nt
O=C(c1cc(C2CC2)nc2ccc(Br)cc12)N1N=C(C(F)F)CC1(O)C(F)F (centres undefined),i,nt,74,i
CCCN1Cc2cccc(C(=O)NC(CC(=O)OCC)c3ccc(C)cc3)c2C1=O (centres undefined),i,nt,66,nt
SMILES,RAM inhibit,Yeast life ext,WT yeast gro inh,Yeast growth inh
COc1ccc(-c2csc(/C(C#N)=C\c3cccc([N+](=O)[O-])c3)n2)cc1,i,i,i,i
CCOc1ccccc1CNC(=O)c1ccc(Sc2ccc(Cl)cc2)c(NC(C)=O)c1,i,i,65,i
CC(=O)N1c2ccccc2C2(O)N=C(C)SC12 (centres undefined),i,i,i,62
Fc1ccc(NC(=S)NCc2ccccc2Cl)cc1,i,i,i,i
Cc1oc(-c2cccc(C(F)(F)F)c2)nc1CN1CCOCC1,i,nt,i,nt
Cc1ccc(-c2cc(C(=O)Nc3ccc4c(c3)OCCO4)c3ccccc3n2)cc1,i,i,i,i
CCCCCCC1CCC(c2nc(-c3ccncc3)no2)CC1 (centres undefined),i,i,79,i
CC(/C=C/c1ccccc1)=N\NC(=O)Cn1nc(C)cc1C,i,i,i,i
CC(=O)Nc1ccc(C2(c3ccc(NC(C)=O)cc3)C(=O)Nc3ccccc32)cc1,i,nt,i,nt
Cn1c(=O)c2sccc2n2c(CCCC(=O)NCc3ccc4c(c3)OCO4)nnc12,i,i,i,i
CCOC(=O)CSc1nc(N)c(C#N)c(-c2cccs2)c1C#N,i,i,i,i
Cc1ccc2sc(N(CCCN(C)C)C(=O)CN3C(=O)c4ccccc4C3=O)nc2c1C,i,nt,94,nt
COc1ccc(Br)cc1/C=C/C(=O)Nc1ccc2ccccc2c1,i,i,i,i
O=C(O)c1cc2nc(-c3ccccc3)cc(C(F)(F)F)n2n1,i,57,i,i
COc1ccc2nc(NC(=O)C(NS(=O)(=O)c3cccs3)C(C)C)sc2c1 (centres undefined),8.8,i,i,i
COc1ccc(N(CC(=O)Nc2ccc(OC)cc2OC)S(=O)(=O)c2ccccc2)cc1,i,nt,i,nt
O=C(c1cc(Cl)nc2ccccc12)N1CCc2ccccc2C1,i,nt,i,nt
CNc1nc(-c2ccc(OC)cc2)c(-c2ccc(OC)cc2)s1,i,nt,68,nt
O=C(Nc1nc(-c2cc(Cl)sc2Cl)cs1)c1cccs1,i,i,73.9,i
CC1CC1c1ccc(/C=C(\C#N)C(=O)Nc2cc(Cl)ccc2Cl)o1 (centres undefined),8.7,i,i,i
COc1ccccc1CNC(=O)c1csc(Cc2ccc(Cl)cc2)n1,8.7,i,i,i
Cc1cccc(NC2=C(NC(=O)c3ccccc3)C(=O)c3ccccc3C2=O)c1,i,i,i,i
O/C(=C\c1nc2ccccc2nc1/C=C(\O)c1ccccc1)c1ccccc1,i,nt,74,nt
CC(O)(CS(=O)(=O)Cc1ccc(Cl)cc1)C(=O)Nc1cccc(C(F)(F)F)c1 (centres undefined),i,i,i,i
Cc1ccc(C(=O)c2cc3ccccc3o2)cc1,i,i,i,i
SMILES,RAM inhibit,Yeast life ext,WT yeast gro inh,Yeast growth inh
CN1CCN(CC(=O)Nc2ccc(Cl)cc2Cl)CC1,i,40,i,i
CCc1cc(C(=O)Cc2ccc(F)cc2)c(O)cc1O,i,i,i,i
COc1ccc(NC(=S)NC(NC(=O)c2ccccc2Cl)C(Cl)(Cl)Cl)c([N+](=O)[O-])c1 (centres undefined),i,i,i,i
C#CC[N+](C)(C)CCCCCCCCCC,i,i,i,i
Cc1cccc(NC(=O)COC(=O)CCc2ccc(S(=O)(=O)N3CCOCC3)cc2)c1C,i,nt,i,nt
O=C(O)Cc1ccc(C(=O)c2ccc(Cl)cc2Cl)s1,i,nt,i,nt
CCCCN(Cc1ccccc1)S(=O)(=O)c1cc(Br)cc2c1N(C(C)=O)C(C)C2 (centres undefined),i,i,i,i
CCOc1cc(S(=O)(=O)NCc2ccccn2)c(C)cc1C,i,i,i,i
COc1ccc(Cc2nn[nH]n2)cc1,i,i,91,i
COC(=O)c1cccc(NC(=O)CCNC(=O)c2ccc([N+](=O)[O-])cc2)c1,i,i,i,i
COc1ccc(CN2C(=O)c3ccccc3C(/C=N/OCc3ccc(Cl)cc3)C2=O)cc1 (centres undefined),10,i,i,i
Cc1cccc(C)c1-n1c(SCC(=O)NCc2ccco2)nc2ccccc2c1=O,i,i,i,i
CC(/C=C1\SC(=O)N(CCCC(=O)O)C1=O)=C\c1ccccc1,i,29,i,i
COc1ccccc1NC(=O)Cn1c(=O)n(CCc2c[nH]c3ccccc23)c(=O)c2cccnc21,i,i,i,i
COC(=O)c1cn(NC(=O)Cn2nc([N+](=O)[O-])c(Br)c2C)c(=O)c2ccccc12,i,nt,i,nt
